Test results published in ChEMBL document CHEMBL5653630, “Activation of the p53-MDM4 regulatory axis defines the anti-tumour response to PRMT5 inhibition through its role in regulating cellular splicing” (Sci Rep, 2018).
Active and inactive are the calls of the source. The rule behind the calls is not given here.

Columns and labels:
[1] = system: HCC1806; assay: Antiproliferative activity against human HCC1806 cells assessed as cell growth inhibition incubated for 6 days by celltiter-glo assay; format: functional; conditions: HCC1806, 144 h, time 6 day
In short: (§1)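 Cells were seeded in 384-well plates and incubated 24 h, then treated in duplicate with a 20-point, 2-fold dilution series (top dose ≤29 μM, ≤0.15% DMSO) for 6 days. CellTiter-Glo luminescence was read on day 0 and day 6. A 4-parameter fit was used, and curves needed at least 1.5 population doublings. gIC50 is the midpoint of the growth window between DMSO and T0.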

[2] = system: HT-1376; assay: Antiproliferative activity against human HT-1376 cells assessed as cell growth inhibition incubated for 6 days by celltiter-glo assay; format: functional; conditions: HT-1376, 144 h, time 6 day; in short: as §1
[3] = system: JM1; assay: Antiproliferative activity against human JM1 cells assessed as cell growth inhibition incubated for 6 days by celltiter-glo assay; format: functional; conditions: JM1, 144 h, time 6 day
In short: (§2)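 Cells seeded in 384-well plates at an optimized density and held 24 h. Day 0: treated in duplicate with a 20-point two-fold series (top dose ≤29 μM, ≤0.15% DMSO) and incubated 6 days. CellTiter-Glo luminescence read at Day 0 and Day 6. Four-parameter fit. gIC50 = midpoint of the growth window between DMSO and T0. Curves required ≥1.5 population doublings.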

[4] = system: LP-1; assay: Antiproliferative activity against human LP-1 cells assessed as cell growth inhibition incubated for 6 days by celltiter-glo assay; format: functional; conditions: LP-1, 144 h, time 6 day; in short: as §2
[5] = Antiproliferative activity against human MINO cells assessed as cell growth inhibition incubated for 6 days by celltiter-glo assay; format: functional; conditions: 144 h, time 6 day; in short: as §2
[6] = system: NU-DHL-1; assay: Antiproliferative activity against human NU-DHL-1 cells assessed as cell growth inhibition incubated for 6 days by celltiter-glo assay; format: functional; conditions: NU-DHL-1, 144 h, time 6 day; in short: as §2
[7] = Antiproliferative activity against human PER-624 cells assessed as cell growth inhibition incubated for 6 days by celltiter-glo assay; format: functional; conditions: PER-624, 144 h, time 6 day; in short: as §2
[8] = system: Rec1; assay: Antiproliferative activity against human REC1 cells assessed as cell growth inhibition incubated for 6 days by celltiter-glo assay; format: functional; conditions: Rec1, 144 h, time 6 day; in short: as §2
[9] = system: SUD4; assay: Antiproliferative activity against human SU-DHL-4 cells assessed as cell growth inhibition incubated for 6 days by celltiter-glo assay; format: functional; conditions: SU-DHL-4, 144 h, time 6 day; in short: as §2
[10] = system: SU-DHL-6; assay: Antiproliferative activity against human SU-DHL-6 cells assessed as cell growth inhibition incubated for 6 days by celltiter-glo assay; format: functional; conditions: SU-DHL-6, 144 h, time 6 day; in short: as §2
[11] = system: SW780; assay: Antiproliferative activity against human SW780 cells assessed as cell growth inhibition incubated for 6 days by celltiter-glo assay; format: functional; conditions: SW780, 144 h, time 6 day; in short: as §2
[12] = system: Z-138; assay: Antiproliferative activity against human Z138 cells assessed as cell growth inhibition incubated for 6 days by celltiter-glo assay; format: functional; conditions: Z-138, 144 h, time 6 day; in short: as §2
[13] = system: Z-138; assay: Induction of cell cycle arrest in human Z138 cells assessed as accumulation of cells at G1 phase cells measured upto 1000 nM by propidium iodide staining based flow cytometric analysis; format: functional; conditions: time 1-10 day, TDE = time-dependent effect
[14] = system: Z-138; assay: Induction of cell cycle arrest in human Z138 cells assessed as increase in sub-2n cell population measured upto 1000 nM measured for 5 days by propidium iodide staining based flow cytometric analysis; format: functional; conditions: time 5.0 day
[15] = system: Z-138; assay: In vivo inhibition of PRMT5 in human Z138 cells xenografted in mouse assessed as increase in p53 level at 100 mg/kg, po BID measured for 7 days by immunohistochemical analysis; format: functional, organism-based; conditions: time 7.0 day
[16] = system: Z-138; assay: In vivo inhibition of PRMT5 in human Z138 cells xenografted in mouse assessed as increase in GADD45A expression at 100 mg/kg, po BID measured for 7 days; format: functional, organism-based; conditions: time 7.0 day
[17] = target: E3 ubiquitin-protein ligase Mdm2 (Homo sapiens) (UniProt Q00987); assay: In vivo inhibition of PRMT5 in human Z138 cells xenografted in mouse assessed as increase in MDM2 expression at 100 mg/kg, po BID measured for 7 days; format: functional, organism-based; conditions: Z-138, time 7.0 day
[18] = system: JEG-3; assay: Antiproliferative activity against human JEG-3 cells assessed as cell growth inhibition incubated for 10 days; format: functional; conditions: JEG-3, 240 h, time 10 day
In short: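 Eurofins-panel 10-day assay in 384-well plates. Cells grown in RPMI-1640 with 10% FBS, 2 mM L-alanyl-L-glutamine and 1mM Na pyruvate, or a special medium, at 37°C in 5% CO₂. Compound added 24 h after seeding, 10-point 3.16-fold series in 0.1% DMSO. Medium replaced and compound re-dosed at 168 h. Nuclei fixed and stained after 240 h, then imaged to give a relative cell count. gIC50 is the concentration giving growth midway between untreated and time-zero counts, from a 4-parameter fit.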

[19] = system: SW48; assay: Antiproliferative activity against human SW48 cells assessed as cell growth inhibition incubated for 10 days; format: functional; conditions: SW48, 240 h, time 10 day
[20] = system: SW-403; assay: Antiproliferative activity against human SW403 cells assessed as cell growth inhibition incubated for 10 days; format: functional; conditions: SW-403, 240 h, time 10 day
[21] = system: SNB-19; assay: Antiproliferative activity against human SNB-19 cells assessed as cell growth inhibition incubated for 10 days; format: functional; conditions: SNB-19, 240 h, time 10 day
[22] = system: SCC-9; assay: Antiproliferative activity against human SCC-9 cells assessed as cell growth inhibition incubated for 10 days; format: functional; conditions: SCC-9, 240 h, time 10 day
[23] = system: CAKI-1; assay: Antiproliferative activity against human CAKI-1 cells assessed as cell growth inhibition incubated for 10 days; format: functional; conditions: CAKI-1, 240 h, time 10 day
In short: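 Cells kept in RPMI-1640 with 10% FBS, 2 mM L-alanyl-L-glutamine and 1 mM Na pyruvate (or a special medium) at 37°C, 5% CO2. Compound added 24 h after seeding, 10 concentrations in 3.16-fold dilution, 0.1% DMSO final. Medium replaced and cells re-dosed at 168 h; 240 h incubation. Nuclei fixed, dye-stained and imaged. gIC50 = growth midway between untreated and time-zero cell counts, from a 4-parameter fit.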

[24] = system: SK-MEL3; assay: Antiproliferative activity against human SK-MEL3 cells assessed as cell growth inhibition incubated for 10 days; format: functional; conditions: SK-MEL3, 240 h, time 10 day
[25] = system: Hs 766; assay: Antiproliferative activity against human Hs766T cells assessed as cell growth inhibition incubated for 10 days; format: functional; conditions: Hs 766, 240 h, time 10 day
In short: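 Eurofins panel, 384-well. Cells kept in RPMI-1640 with 10% FBS, 2 mM L-alanyl-L-glutamine and 1 mM Na pyruvate, or in a special medium, at 37°C under 5% CO2. Compound added 24 h after seeding as 10 concentrations in 3.16-fold steps, 0.1% DMSO final. Medium replaced and compound re-dosed at 168 h. After 240 h, cells fixed and nuclei stained for imaging. gIC50 = growth midway between untreated cells and time-zero count.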

[26] = system: SJSA-1; assay: Antiproliferative activity against human SJSA-1 cells assessed as cell growth inhibition incubated for 10 days; format: functional; conditions: SJSA-1, 240 h, time 10 day
[27] = system: U-2940; assay: Antiproliferative activity against human U-2940 cells assessed as reduction in cell viability; format: functional, cell-based

Chain of E3 ubiquitin-protein ligase Mdm2 (Homo sapiens) (Q00987 whole entry, looked up): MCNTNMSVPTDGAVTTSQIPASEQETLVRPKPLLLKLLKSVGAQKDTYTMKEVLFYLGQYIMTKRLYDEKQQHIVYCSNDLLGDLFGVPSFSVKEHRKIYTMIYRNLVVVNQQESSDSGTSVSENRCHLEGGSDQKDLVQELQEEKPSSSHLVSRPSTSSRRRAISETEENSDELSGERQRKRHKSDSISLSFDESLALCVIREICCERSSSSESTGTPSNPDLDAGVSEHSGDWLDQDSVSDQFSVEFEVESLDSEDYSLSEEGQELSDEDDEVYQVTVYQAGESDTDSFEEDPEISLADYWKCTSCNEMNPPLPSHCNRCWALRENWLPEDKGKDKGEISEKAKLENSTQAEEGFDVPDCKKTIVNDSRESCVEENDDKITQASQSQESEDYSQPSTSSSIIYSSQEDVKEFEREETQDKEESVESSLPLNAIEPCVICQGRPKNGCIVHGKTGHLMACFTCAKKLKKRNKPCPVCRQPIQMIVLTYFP

SMILES	GI50 [1] [nM]	GI50 [2] [nM]	GI50 [3] [nM]	GI50 [4] [nM]	GI50 [5] [nM]	GI50 [6] [nM]	GI50 [7] [nM]	GI50 [8] [nM]	GI50 [9] [nM]	GI50 [10] [nM]	GI50 [11] [nM]	GI50 [12] [nM]	other results
CC(=O)N1CCC(Nc2cc(C(=O)NC[C@H](O)CN3CCc4ccccc4C3)ncn2)CC1 [PEMRAMETOSTAT]	98	17600	79	1940	130	333	524	2110	492	4	290	4	Activity [13]: Tde; Activity [14]: Active; inhibition [15]: Active; inhibition [16]: Active; inhibition [17]: Active
O=C(NC[C@H](O)CN1CCc2ccccc2C1)c1ccnc(NC2CCC2)c1	261	13100	76	975	536	101	526	1990	571	13	451	14	GI50 [18]: 216 nM; GI50 [19]: 10000 nM; GI50 [20]: 153 nM; GI50 [21]: 223 nM; GI50 [22]: 747 nM; GI50 [23]: 68.8 nM; GI50 [24]: 181 nM; GI50 [25]: 1120 nM; GI50 [26]: 773 nM; Activity [27]: Active
